Experimental data from paper PMC5488126 (CPT: Pharmacometrics & Systems Pharmacology, 2017).

Assays:
platelet counts [1] = settings: human, BM dysfunction simulations
Procedure, shortened: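 The Friberg platelet model was extended with a capacity term fr on the proliferating compartment. fr rose linearly from a baseline fraction of 0.65 (initial Circ0 61.2 ×10⁹/L) over recovery durations of 1 h and 10, 30, 100, 300 and 1,000 days. Runs used slope 0 (recovery only) or 0.45 with 300 mg q.d. for 98 days. Schedules compared over 300-day recovery were 300 mg q.d. continuous, b.i.d. 3 on 4 off, and q.d. 7 on 7 off. fr was also varied from 0.25 to 1.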

circulating platelets = assay: Rat platelet count study fitted to myelosuppression model; format: in vivo, Han Wistar rat; settings: for platelet changes in rat: oral
platelet counts [2] = assay: Simulation of human platelet counts with healthy BM; settings: healthy simulations, converted from rat slope using fu
[3] = Rat PK model of AZD5153 plasma concentrations; format: in vivo, Han Wistar rat; settings: oral, population typical estimate (RSE), estimated from observed data
Procedure, shortened: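 Female Han Wistar rats, 9–10 weeks old, were dosed orally in 0.5% hydroxymethylcellulose with 0.1% Tween80. Plasma was taken 2 h postdose on days 1, 4 and 7 and measured by LC-MS/MS. Data were fitted to a one-compartment model with first-order absorption, with ka and clearance fixed from a separate toxicology study and volume estimated. Fitting used FOCE-ELS and included between-subject variability.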

[4] = cited from earlier work

| Recovery +drug induced myelosuppression: slopeAZD5153 (platelet counts [1]) | platelet changes in rat (circulating platelets; 0.1 mg/kg q.d.) | platelet changes in rat (circulating platelets; 1 mg/kg q.d.) | platelet changes in rat (circulating platelets; 1.5 mg/kg b.i.d. (3 on 4 off)) | slopeAZD5153 (circulating platelets; rat platelet PD model, total concentrations, population typical estimate (RSE)) | slopeAZD5153 (platelet counts [2]) | V [3] | SMILES | frequency of severe TCP by pretreatment baseline ([4]; OTX015 phase 1 trial) | dose-limiting toxicity in patients ([4]; phase I, nonleukemia hematological malignancies) |
| --- | --- | --- | --- | --- | --- | --- | --- | --- | --- |
| 0.45 1/(μmol/L) | negligible platelet changes | clear effects | clear effects | 0.09 (14) 1/(μmol/L) | 0.45 1/(μmol/L) | 0.39 (16) L/kg | COc1nnc2ccc(N3CCC(c4ccc(OCCN5CCN(C)C(=O)[C@H]5C)cc4)CC3)nn12 [AZD5153, (3R)‐4‐[2‐[4‐[1‐(3‐methoxy‐[1,2,4]triazolo[4,3‐b]pyridazin‐6‐yl)‐4‐piperidyl]phenoxy]ethyl]‐1,3‐dimethyl‐piperazin‐2‐one] |  |  |
|  |  |  |  |  |  |  | Cc1sc2c(c1C)C(c1ccc(Cl)cc1)=N[C@@H](CC(=O)Nc1ccc(O)cc1)c1nnc(C)n1-2 [OTX015] | severe TCP was more frequent in patients with low platelet counts at pretreatment baseline | thrombocytopenia (TCP) as a dose‐limiting toxicity (DLT) |
